Laboratory results: ChEMBL document CHEMBL1240468, “Regioselective hydrostannation of diarylalkynes directed by a labile ortho bromine atom: an easy access to stereodefined triarylolefins, hybrids of combretastatin A-4 and isocombretastatin A-4” (Eur J Med Chem, 2010)
pIC50: −log10 of the molar value.

Columns and labels:
[1] = tested on: HCT-116; experiment: Cytotoxicity against human HCT116 cells after 72 hrs; type: functional, cell-based; conditions: HCT-116, 72 h
Summary of the method: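 Cells seeded at 5 × 10³ per well in growth medium, cultured 24 h, then given compound in DMSO (under 0.1% final). After 72 h incubation, resazurin added for 2 h and fluorescence read (excitation 560 nm). IC50 taken as concentration reducing cell growth by 50% after 72 h treatment.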

[2] = Inhibition of sheep brain tubulin microtubule assembly by turbidimetry assay; design: species or system Ovis aries; conditions: for pIC50: read-out: IC50
Summary of the method: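 Sheep brain tubulin purified by two assembly–disassembly cycles, about 2–3 mg/mL in 0.1 M MES, 0.5 mM MgCl2, 1 mM EGTA, 1 mM GTP, pH 6.6. Compounds in DMSO; incubation 10 min at 37 °C, then 5 min at 0 °C. Assembly followed continuously by turbidity at 350 nm at 37 °C.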

| Compound | pIC50 [1] | IC50 [2] | pIC50 [2] |
| --- | --- | --- | --- |
| COc1ccc(/C(=C\c2cc(OC)c(OC)c(OC)c2)c2cc(OC)c(OC)c(OC)c2)c(Br)c1 | < 5.00 | Not Active | – |
| COc1ccc(/C=C(/c2ccc(OC)cc2)c2cc(OC)c(OC)c(OC)c2)cc1 | < 5.00 | – | 5.10 |
| COc1ccc(/C=C(/c2ccc(OC)c(F)c2)c2cc(OC)c(OC)c(OC)c2)cc1O | 5.10 | Not Active | – |
| COc1ccc(/C(=C/c2ccc(OC)c(O)c2)c2cc(OC)c(OC)c(OC)c2)cc1 | < 5.00 | – | 5.11 |
| COc1ccc(/C=C\c2cc(OC)c(OC)c(OC)c2)cc1O [COMBRETASTATIN A4] | 8.70 | – | – |
| COc1ccc(/C=C(\c2cc(OC)c(OC)c(OC)c2)c2ccc3ccccc3c2)cc1O | 5.10 | Not Active | – |
| COc1ccc(/C(=C\c2cc(OC)c(OC)c(OC)c2)c2cc(OC)c(OC)c(OC)c2)cc1 | < 5.00 | Not Active | – |
| COc1ccc(/C(=C/c2ccc(OC)c(O[Si](C)(C)C(C)(C)C)c2)c2cc(OC)c(OC)c(OC)c2Br)cc1 | < 5.00 | Not Active | – |
| COCOc1cc(/C=C(/c2ccc(OC)c(OCOC)c2)c2cc(OC)c(OC)c(OC)c2Br)ccc1OC | < 5.00 | – | 5.10 |
| COc1ccc(/C=C(/c2ccc(OC)cc2)c2cc(OC)c(OC)c(OC)c2Br)cc1 | < 5.00 | Not Active | – |
| COc1ccc(/C=C(/c2ccc(C)cc2)c2cc(OC)c(OC)c(OC)c2)cc1O | 5.52 | Not Active | – |
| COc1ccc(/C=C(/c2ccc(OC)c(O)c2)c2cc(OC)c(OC)c(OC)c2)cc1O | 5.30 | – | 5.07 |
| C=C(c1ccc(OC)c(O)c1)c1cc(OC)c(OC)c(OC)c1 | 8.70 | – | 5.68 |
| COc1ccc(/C=C(\c2ccc(OC)cc2)c2cc(OC)c(OC)c(OC)c2)cc1 | < 5.00 | – | 5.09 |
